According to ChEMBL document CHEMBL3603839, “Synthesis and antiproliferative activity of new bioconjugates of Salinomycin with amino acid esters” (Bioorg Med Chem Lett, 2015):
pIC50: −log10 of the molar value.

How the values were obtained:
LoVo [1] = assay: Antiproliferative activity against human LoVo cells after 72 hrs; assay type: functional, cell-based
In short: (§1)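 IC50 values (mean ± SD) were measured against human colon adenocarcinoma LoVo cells, their doxorubicin-resistant LoVo/DX subline, MV4-11 cells, and normal murine embryonic fibroblasts (BALB/3T3).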

[2] = Antiproliferative activity against doxorubicin-resistant human LoVo/DX cells after 72 hrs; assay type: functional, cell-based; in short: as §1
MV4-11 [3] = assay: Antiproliferative activity against human MV4-11 cells after 72 hrs; assay type: functional, cell-based; conditions: MV4-11, 72 h; in short: as §1
BALB/3T3 = assay: Antiproliferative activity against mouse BALB/3T3 cells after 72 hrs; assay type: cell-based; conditions: BALB/3T3, 72 h; in short: as §1
LoVo [4] = assay: Selectivity index, ratio of IC50 for mouse BALB/3T3 cells to IC50 for human LoVo cells; assay type: functional
In short: (§2)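 Selectivity index is the IC50 in normal BALB/3T3 fibroblasts divided by the IC50 in the respective cancer line. SI above 1.0 is taken as a favourable value.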

[5] = Selectivity index, ratio of IC50 for mouse BALB/3T3 cells to IC50 for human LoVo/DX cells; assay type: functional; in short: as §2
LoVo [6] = assay: Resistant index, ratio of IC50 for human LoVo/DX cells to IC50 for LoVo cells; assay type: functional
In short: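 Resistance index was calculated from IC50 values obtained in the doxorubicin-resistant LoVo/DX subline and the parental LoVo line. RI 0–2 is classed as sensitive, 2–10 as moderately sensitive, and above 10 as strongly resistant.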

MV4-11 [7] = assay: Selectivity index, ratio of IC50 for mouse BALB/3T3 cells to IC50 for human MV4-11 cells; assay type: functional; in short: as §2
[8] = Ratio of cisplatin IC50 to compound IC50 for doxorubicin-resistant human LoVo/DX cells; assay type: functional
[9] = Ratio of doxorubicin IC50 to compound IC50 for doxorubicin-resistant human LoVo/DX cells; assay type: functional

SMILES	pIC50 (LoVo [1])	pIC50 [2]	pIC50 (MV4-11 [3])	pIC50 (BALB/3T3)	Ratio IC50 (LoVo [4])	Ratio IC50 [5]	Ratio IC50 (LoVo [6])	Ratio IC50 (MV4-11 [7])	Ratio IC50 [8]	Ratio IC50 [9]
CC[C@@H](C(=O)[C@@H](C)[C@@H](O)[C@H](C)[C@@H]1O[C@@H]([C@@H](CC)C(=O)NCC(=O)OC)CC[C@@H]1C)[C@H]1O[C@]2(C=C[C@@H](O)[C@]3(CC[C@@](C)([C@H]4CC[C@](O)(CC)[C@H](C)O4)O3)O2)[C@H](C)C[C@@H]1C	5.28	5.41	5.44	4.37	8.03	10.81	0.74	11.64		
CC[C@@H](C(=O)[C@@H](C)[C@@H](O)[C@H](C)[C@@H]1O[C@@H]([C@@H](CC)C(=O)N[C@@H](CO)C(=O)OC)CC[C@@H]1C)[C@H]1O[C@]2(C=C[C@@H](O)[C@]3(CC[C@@](C)([C@H]4CC[C@](O)(CC)[C@H](C)O4)O3)O2)[C@H](C)C[C@@H]1C	4.75	5.11	5.24	4.40	2.27	5.16	0.44	6.9		
CC[C@@H](C(=O)[C@@H](C)[C@@H](O)[C@H](C)[C@@H]1O[C@@H]([C@@H](CC)C(=O)N[C@@H](Cc2cnc[nH]2)C(=O)OC)CC[C@@H]1C)[C@H]1O[C@]2(C=C[C@@H](O)[C@]3(CC[C@@](C)([C@H]4CC[C@](O)(CC)[C@H](C)O4)O3)O2)[C@H](C)C[C@@H]1C	5.44	6.07	6.10	4.43	10.08	43.54	0.23	46.26	3	9
CC[C@@H](C(=O)[C@@H](C)[C@@H](O)[C@H](C)[C@@H]1O[C@@H]([C@@H](CC)C(=O)N[C@@H](Cc2ccccc2)C(=O)OC)CC[C@@H]1C)[C@H]1O[C@]2(C=C[C@@H](O)[C@]3(CC[C@@](C)([C@H]4CC[C@](O)(CC)[C@H](C)O4)O3)O2)[C@H](C)C[C@@H]1C	5.46	5.46	5.54	4.77	4.87	4.87	1	5.89		
CC[C@@H](C(=O)[C@@H](C)[C@@H](O)[C@H](C)[C@@H]1O[C@@H]([C@@H](CC)C(=O)N[C@@H](Cc2ccc(O)cc2)C(=O)OC)CC[C@@H]1C)[C@H]1O[C@]2(C=C[C@@H](O)[C@]3(CC[C@@](C)([C@H]4CC[C@](O)(CC)[C@H](C)O4)O3)O2)[C@H](C)C[C@@H]1C	4.83	5.15	5.45	4.36	2.95	6.09	0.48	12.22		
COc1cccc2c1C(=O)c1c(O)c3c(c(O)c1C2=O)C[C@@](O)(C(=O)CO)C[C@@H]3O[C@H]1C[C@H](N)[C@H](O)[C@H](C)O1 [DOXORUBICIN]	7.05	5.14	7.30	6.51	3.44	0.04	80.67	6.2		
CC[C@@H](C(=O)[C@@H](C)[C@@H](O)[C@H](C)[C@@H]1O[C@@H]([C@@H](CC)C(=O)O)CC[C@@H]1C)[C@H]1O[C@]2(C=C[C@@H](O)[C@]3(CC[C@@](C)([C@H]4CC[C@](O)(CC)[C@H](C)O4)O3)O2)[C@H](C)C[C@@H]1C [SALINOMYCIN]	6.28	6.23	6.48		52.38	47.05	1.11	84.12		
